Measurements from ChEMBL document CHEMBL5705890, “Antitumor activity of an allosteric inhibitor of centromere-associated protein-E” (Proc Natl Acad Sci U S A, 2010).

Tests used:
[1] = biological target: Centromere-associated protein E (Homo sapiens, UniProt Q02224, K184T); test: Binding affinity to human CENP-E K184T mutant assessed as inhibition constant
[2] = Anticancer activity against human BC1 cells assessed as cell doubling measured for 72 hrs by DAPI staining based analysis; type: functional
EFM-19 = test: Anticancer activity against human EFM-19 cells assessed as cell growth inhibition measured after 72 hrs by DAPI staining based analysis; type: functional
In short: (§1)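 Cells seeded, DAPI-stained DNA content of fixed cells read by imaging 24 h after seeding (T0), and again after a further 72 h exposure to a range of drug concentrations (T72). T72 values were normalized to T0. Curve fits gave the concentration producing 50% growth inhibition relative to T0 and Ymax (GI50).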

BPH-1 = test: Anticancer activity against human BPH-1 cells assessed as cell doubling measured for 72 hrs by DAPI staining based analysis; type: functional
FaDu = test: Anticancer activity against human FaDu cells assessed as cell doubling measured for 72 hrs by DAPI staining based analysis; type: functional
NCI-H157 = test: Anticancer activity against human NCI-H157 cells assessed as cell growth inhibition measured after 72 hrs by DAPI staining based analysis; type: functional
CAKI-2 = test: Anticancer activity against human CAKI-2 cells assessed as cell growth inhibition measured after 72 hrs by DAPI staining based analysis; type: functional
In short: (§2)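 Cells were seeded, and DNA content at 24 h after seeding (T0) was read by imaging of fixed, DAPI-stained cells. Cells were then exposed to a range of drug concentrations for a further 72 h (T72) and DNA content was read again. T72 values were normalized to T0, and GI50 was taken from curve fits as the concentration giving 50% growth inhibition relative to T0 and Ymax.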

HN5 = test: Anticancer activity against human HN5 cells assessed as cell doubling measured for 72 hrs by DAPI staining based analysis; type: functional
SNU-423 = test: Anticancer activity against human SNU-423 cells assessed as cell growth inhibition measured after 72 hrs by DAPI staining based analysis; type: functional
G-401 = test: Anticancer activity against human G-401 cells assessed as cell growth inhibition measured after 72 hrs by DAPI staining based analysis; type: functional; in short: as §1
HCT-116 = test: Antitumor activity against human HCT-116 cells in xenograft model assessed as difference between median time to endpoint time of treated versus control group at 62.5 mg/kg; type: functional
SJRH30 = test: Anticancer activity against human SJRH30 cells assessed as cell growth inhibition measured after 72 hrs by DAPI staining based analysis; type: functional
A549 = test: Anticancer activity against human A549 cells assessed as cell doubling measured for 72 hrs by DAPI staining based analysis; type: functional
[3] = Anticancer activity against human MV-522 cells assessed as cell doubling measured for 72 hrs by DAPI staining based analysis; type: functional
SK-N-FI = test: Anticancer activity against human SK-N-FI cells assessed as cell growth inhibition measured after 72 hrs by DAPI staining based analysis; type: functional
NCI-H460 = test: Anticancer activity against human NCI-H460 cells assessed as cell doubling measured for 72 hrs by DAPI staining based analysis; type: functional
NCI/ADR-RES = test: Anticancer activity against human NCI/ADR-RES cells assessed as cell doubling measured for 72 hrs by DAPI staining based analysis; type: functional
DBTRG-05MG = test: Anticancer activity against human DBTRG-05MG cells assessed as cell doubling measured for 72 hrs by DAPI staining based analysis; type: functional
MDA-MB-231 [4] = test: Antitumor activity against human MDA-MB-231 cells in xenograft model assessed as difference between median time to endpoint time of treated versus control group at 125 mg/kg; type: functional
JEG-3 = test: Anticancer activity against human JEG-3 cells assessed as cell growth inhibition measured after 72 hrs by DAPI staining based analysis; type: functional
UACC-62 = test: Anticancer activity against human UACC-62 cells assessed as cell doubling measured for 72 hrs by DAPI staining based analysis; type: functional
[5] = Anticancer activity against human SKO-007 cells assessed as cell doubling measured for 72 hrs by DAPI staining based analysis; type: functional
[6] = Anticancer activity against human SW579 cells assessed as cell doubling measured for 72 hrs by DAPI staining based analysis; type: functional
NCI-H508 = test: Anticancer activity against human NCI-H508 cells assessed as cell growth inhibition measured after 72 hrs by DAPI staining based analysis; type: functional
SK-UT-1 = test: Anticancer activity against human SK-UT-1 cells assessed as cell doubling measured for 72 hrs by DAPI staining based analysis; type: functional
MOLT-16 = test: Anticancer activity against human MOLT-16 cells assessed as cell growth inhibition measured after 72 hrs by DAPI staining based analysis; type: functional
YAPC [7] = test: Anticancer activity against human YAPC cells assessed as cell doubling measured for 72 hrs by DAPI staining based analysis; type: functional
MDA-MB-231 [8] = test: Antitumor activity against human MDA-MB-231 cells in xenograft model assessed as tumor growth delay at 125 mg/kg relative to control; type: functional
YAPC [9] = test: Anticancer activity against human YAPC cells assessed as cell growth inhibition measured after 72 hrs by DAPI staining based analysis; type: functional
NCI-H292 = test: Anticancer activity against human NCI-H292 cells assessed as cell growth inhibition measured after 72 hrs by DAPI staining based analysis; type: functional
GCT = test: Anticancer activity against human GCT cells assessed as cell doubling measured for 72 hrs by DAPI staining based analysis; type: functional
RXF 393 = test: Anticancer activity against human RXF 393 cells assessed as cell doubling measured for 72 hrs by DAPI staining based analysis; type: functional
MX1 = test: Antitumor activity against human MX1 cells in xenograft model assessed as tumor growth delay at 62.5 mg/kg relative to control; type: functional
SW948 = test: Anticancer activity against human SW948 cells assessed as cell growth inhibition measured after 72 hrs by DAPI staining based analysis; type: functional
COLO 320DM = test: Anticancer activity against human COLO 320DM cells assessed as cell growth inhibition measured after 72 hrs by DAPI staining based analysis; type: functional; in short: as §2
RL95-2 = test: Anticancer activity against human RL95-2 cells assessed as cell growth inhibition measured after 72 hrs by DAPI staining based analysis; type: functional
NCI-H2122 = test: Anticancer activity against human NCI-H2122 cells assessed as cell growth inhibition measured after 72 hrs by DAPI staining based analysis; type: functional
ES-2 = test: Anticancer activity against human ES2 cells assessed as cell doubling measured for 72 hrs by DAPI staining based analysis; type: functional
HCC 2998 = test: Anticancer activity against human HCC 2998 cells assessed as cell growth inhibition measured after 72 hrs by DAPI staining based analysis; type: functional; in short: as §1
U2OS = test: Anticancer activity against human U2OS cells assessed as cell doubling measured for 72 hrs by DAPI staining based analysis; type: functional
SiHa = test: Anticancer activity against human SiHa cells assessed as cell doubling measured for 72 hrs by DAPI staining based analysis; type: functional
NCI-H209 = test: Anticancer activity against human NCI-H209 cells assessed as cell growth inhibition measured after 72 hrs by DAPI staining based analysis; type: functional

Sequence of Centromere-associated protein E (Q02224 whole entry K184T): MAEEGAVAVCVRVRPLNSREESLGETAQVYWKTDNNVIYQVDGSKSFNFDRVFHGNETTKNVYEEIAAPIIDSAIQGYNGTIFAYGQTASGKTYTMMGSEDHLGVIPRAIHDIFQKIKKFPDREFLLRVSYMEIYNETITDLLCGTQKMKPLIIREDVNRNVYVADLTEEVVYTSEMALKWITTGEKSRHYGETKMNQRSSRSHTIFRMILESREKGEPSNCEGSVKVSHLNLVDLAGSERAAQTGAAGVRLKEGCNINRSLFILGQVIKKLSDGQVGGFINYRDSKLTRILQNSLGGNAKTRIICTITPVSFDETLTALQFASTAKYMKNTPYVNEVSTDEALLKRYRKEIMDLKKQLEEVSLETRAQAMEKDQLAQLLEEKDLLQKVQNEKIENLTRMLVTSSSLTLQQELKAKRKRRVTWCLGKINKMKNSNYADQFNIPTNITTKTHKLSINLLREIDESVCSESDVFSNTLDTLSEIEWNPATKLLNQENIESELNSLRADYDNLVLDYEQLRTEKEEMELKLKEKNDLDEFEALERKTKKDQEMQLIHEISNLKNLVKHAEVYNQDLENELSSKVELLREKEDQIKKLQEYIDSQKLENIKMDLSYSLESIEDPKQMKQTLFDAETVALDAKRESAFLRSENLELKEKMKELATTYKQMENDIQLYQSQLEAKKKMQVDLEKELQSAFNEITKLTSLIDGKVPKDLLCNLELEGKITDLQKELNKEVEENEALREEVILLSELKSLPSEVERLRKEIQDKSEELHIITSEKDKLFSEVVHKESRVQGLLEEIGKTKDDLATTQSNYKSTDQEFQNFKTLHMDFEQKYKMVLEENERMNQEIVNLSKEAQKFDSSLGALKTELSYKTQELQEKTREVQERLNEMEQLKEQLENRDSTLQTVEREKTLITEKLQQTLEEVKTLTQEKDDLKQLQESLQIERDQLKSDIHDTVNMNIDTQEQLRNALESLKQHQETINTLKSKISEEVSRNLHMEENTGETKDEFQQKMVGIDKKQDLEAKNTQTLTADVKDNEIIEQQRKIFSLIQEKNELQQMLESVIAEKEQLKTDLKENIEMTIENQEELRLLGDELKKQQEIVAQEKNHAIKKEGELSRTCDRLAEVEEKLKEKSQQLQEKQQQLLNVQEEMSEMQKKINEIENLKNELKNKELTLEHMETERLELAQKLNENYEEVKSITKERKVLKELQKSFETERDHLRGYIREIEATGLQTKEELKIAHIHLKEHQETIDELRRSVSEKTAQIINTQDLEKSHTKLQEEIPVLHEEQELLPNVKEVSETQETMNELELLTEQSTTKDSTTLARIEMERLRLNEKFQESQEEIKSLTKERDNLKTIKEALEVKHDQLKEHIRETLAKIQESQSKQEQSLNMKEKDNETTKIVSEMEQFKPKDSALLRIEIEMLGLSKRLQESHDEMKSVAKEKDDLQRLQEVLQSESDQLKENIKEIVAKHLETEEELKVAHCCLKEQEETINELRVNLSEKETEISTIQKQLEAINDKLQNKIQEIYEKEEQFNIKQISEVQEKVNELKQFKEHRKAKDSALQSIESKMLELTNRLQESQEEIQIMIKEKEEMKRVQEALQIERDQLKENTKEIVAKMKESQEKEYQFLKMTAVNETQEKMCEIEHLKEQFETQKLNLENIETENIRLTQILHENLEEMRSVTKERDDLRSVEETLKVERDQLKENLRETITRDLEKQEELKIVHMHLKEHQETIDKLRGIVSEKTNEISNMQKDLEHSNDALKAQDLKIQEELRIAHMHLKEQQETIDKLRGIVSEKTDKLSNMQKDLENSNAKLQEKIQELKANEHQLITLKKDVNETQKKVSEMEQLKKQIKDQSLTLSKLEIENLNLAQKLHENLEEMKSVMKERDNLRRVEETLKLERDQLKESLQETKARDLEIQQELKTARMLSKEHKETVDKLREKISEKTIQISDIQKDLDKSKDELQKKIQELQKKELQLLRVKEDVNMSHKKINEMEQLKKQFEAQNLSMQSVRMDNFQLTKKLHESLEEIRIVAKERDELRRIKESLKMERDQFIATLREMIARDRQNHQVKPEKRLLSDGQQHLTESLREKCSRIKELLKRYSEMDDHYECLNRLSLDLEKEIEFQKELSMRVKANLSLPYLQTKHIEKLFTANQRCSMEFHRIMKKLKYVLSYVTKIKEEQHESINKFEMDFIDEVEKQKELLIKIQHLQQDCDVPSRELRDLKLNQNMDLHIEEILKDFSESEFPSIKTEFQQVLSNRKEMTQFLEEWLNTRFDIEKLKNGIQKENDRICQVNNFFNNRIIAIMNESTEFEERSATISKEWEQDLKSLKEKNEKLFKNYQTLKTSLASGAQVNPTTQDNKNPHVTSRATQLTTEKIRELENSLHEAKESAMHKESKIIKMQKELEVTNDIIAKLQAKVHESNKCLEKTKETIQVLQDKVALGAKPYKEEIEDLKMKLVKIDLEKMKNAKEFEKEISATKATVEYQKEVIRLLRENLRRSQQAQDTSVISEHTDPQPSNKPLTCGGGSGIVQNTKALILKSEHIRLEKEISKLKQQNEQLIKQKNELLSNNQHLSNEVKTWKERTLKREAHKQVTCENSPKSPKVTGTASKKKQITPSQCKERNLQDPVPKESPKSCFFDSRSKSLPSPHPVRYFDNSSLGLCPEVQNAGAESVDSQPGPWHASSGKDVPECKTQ

`CC(C)Oc1ccc(C(=O)N[C@H](CNC(=O)CN(C)C)Cc2ccc(-c3cn4cccc([C@H](C)O)c4n3)cc2)cc1Cl` [GSK-923295A] showed a Ki [1] of 12 nM, an Activity [2] of 3.65 and a GI50 (EFM-19) of 28 nM. The Activity (BPH-1) was 2.08, the Activity (FaDu) was 2.61 and the GI50 (NCI-H157) was 37 nM. For the same molecule, the GI50 (CAKI-2) was 25 nM, the Activity (HN5) was 3.38 and the GI50 (SNU-423) was 34 nM. For the same molecule, the GI50 (G-401) was 26 nM, the Time (HCT-116) was -2.8 days and the GI50 (SJRH30) was 26 nM. For the same molecule, the Activity (A549) was 3.53, the Activity [3] was 2.81 and the GI50 (SK-N-FI) was 120 nM. It also gave an Activity (NCI-H460) of 3.86, an Activity (NCI/ADR-RES) of 2.47 and an Activity (DBTRG-05MG) of 1.33. It also gave a Time (MDA-MB-231 [4]) of 47.1 days, a GI50 (JEG-3) of 25 nM and an Activity (UACC-62) of 2.12. For the same molecule, the Activity [5] was 1.01, the Activity [6] was 1.41 and the GI50 (NCI-H508) was 32 nM. The Activity (SK-UT-1) was 2.88, the GI50 (MOLT-16) was 47 nM and the Activity (YAPC [7]) was 2.14. It also gave an Activity (MDA-MB-231 [8]) of 99%, a GI50 (YAPC [9]) of 59 nM and a GI50 (NCI-H292) of 31 nM. The Activity (GCT) was 2.3, the Activity (RXF 393) was 1.2 and the Activity (MX1) was 5%. The GI50 (SW948) was 98 nM, the GI50 (COLO 320DM) was 306 nM and the GI50 (RL95-2) was 49 nM. For the same molecule, the GI50 (NCI-H2122) was 29 nM, the Activity (ES-2) was 3.69 and the GI50 (HCC 2998) was 29 nM. It also gave an Activity (U2OS) of 3.08, an Activity (SiHa) of 2.36 and a GI50 (NCI-H209) of 20 nM.
